The results in this text go back to PMC6447837 (Cancer Science, 2019).

The structures appear in SMILES notation.

In test [1] the test system is FOSL1. The test is described as follows: Immunohistochemistry of xenograft tumor tissues. In kind it is in vivo, NOD‐SCID mice. The settings on record: Aspc‐1 and Bxpc‐3 models; LY‐1816 and dasatinib 40 mg/kg/d p.o., gemcitabine 80 mg/kg/wk; IHC. In a few lines: (§1)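 Six-week-old female NOD-SCID mice received 5 × 10⁶ to 1 × 10⁷ cells s.c. in the right flank. Treatment began at about 200 mm³. Test compound (40 mg/kg/d) was given once daily by oral gavage in 25% PEG400 plus 5% DMSO in water. Tumors were resected at the end of dosing. Frozen sections were immunostained and imaged by light microscopy.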

Test [2] deals with FOSL1. The test is described as follows: Western blot, FOSL1 expression in intact cells. In kind it is cell-based, human. The settings on record: 10 PDAC cell lines, 12 hours.
For test [3], the system named is STAT3. The test is described as follows: Immunohistochemistry of xenograft tumor tissues. Format: in vivo, NOD‐SCID mice. The following applies: Aspc‐1 and Bxpc‐3 models; LY‐1816 and dasatinib 40 mg/kg/d p.o., gemcitabine 80 mg/kg/wk; IHC. The procedure, abridged:
as §1

The subject of test [4] is Bxpc‐3 cells. The test is described as follows: Annexin V/PI apoptosis assay. In kind it is cell-based, human. The settings on record: 24 hours. The procedure, abridged: (§2)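 Cells were treated with a range of concentrations for 24 hours, washed with PBS, then stained with annexin V‑FITC and propidium iodide for 15 minutes in the dark. […] Early (annexin V) and late (PI) apoptotic cells are reported as percentages, mean of n = 3 with SD.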

The next test relates to Aspc‐1 xenograft. As to the kind of experiment: Subcutaneous xenograft model. Format: in vivo, NOD‐SCID mice. The settings on record: Aspc‐1 model; LY‐1816 20 or 40 mg/kg/d p.o.; dasatinib 40 mg/kg/d p.o.; gemcitabine 80 mg/kg once a week. The procedure, abridged:
(§3)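 Female NOD‑SCID mice bearing s.c. right‑flank tumors (5 × 10⁶–1 × 10⁷ cells injected) were randomized at 100–200 mm³ (6–7 per group). They received test compound in 25% PEG400/5% DMSO/water by oral gavage once daily for 18 days, or vehicle. Tumors were measured by caliper every 3 days, with volume = length × width² × 0.5.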

Test [5] deals with Bxpc‐3 cells. As to the kind of experiment: Transwell invasion assay. In kind it is cell-based, human. The procedure, abridged: (§4)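 Inserts were precoated with polymerized collagen type I. Cells were seeded on the insert bottom in serum‑free medium with serial dilutions of test compound or vehicle, with 10% FBS medium in the lower chamber. After one day, cells were stained with calcein‑AM and optical sections taken at 10‑μm intervals. Invasion was scored as cells moving >20 μm into collagen; n = 3, mean with SD.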

Test [6] deals with Aspc‐1 cells. As to the kind of experiment: Annexin V/PI apoptosis assay. In kind it is cell-based, human. The settings on record: 24 hours. In a few lines: as §2
The test system of the next test is Bxpc‐3 xenograft. The test is described as follows: Subcutaneous xenograft model. Format: in vivo, NOD‐SCID mice. The following applies: Bxpc‐3 model; LY‐1816 20 or 40 mg/kg/d p.o.; dasatinib 40 mg/kg/d p.o.; gemcitabine 80 mg/kg once a week. In a few lines:
as §3

Test [7] concerns STAT3. As to the kind of experiment: Western blot, STAT3 phosphorylation. Format: cell-based, human. The settings on record: Aspc‐1 and Bxpc‐3 cells, 12 hours. In a few lines:
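Aspc-1 and Bxpc-3 cells were grown overnight in complete medium and treated with test compound for 12 h. Cells were lysed in RIPA buffer and protein was quantified. Lysates were run on SDS-PAGE and transferred to PVDF, then blocked 2 h in TBS-T with 5% non-fat milk. Blots were probed for pAKT Ser473, pERK Thr202/Tyr204, pSTAT3 Tyr705, the matching total proteins and β-actin. Detection was by enhanced chemiluminescence.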
Background: Immunoblotting shows a protein as a band on a membrane.

For test [8], the system named is Aspc‐1 cells. The test is described as follows: Transwell invasion assay. Format: cell-based, human. In a few lines:
as §4

Test [9] deals with Src (Homo sapiens, UniProt P12931). In kind it is cell-based. The settings on record: 10 PDAC cell lines; 12 hours; western blot.
Src (Homo sapiens, UniProt P12931), sequence (P12931 whole entry): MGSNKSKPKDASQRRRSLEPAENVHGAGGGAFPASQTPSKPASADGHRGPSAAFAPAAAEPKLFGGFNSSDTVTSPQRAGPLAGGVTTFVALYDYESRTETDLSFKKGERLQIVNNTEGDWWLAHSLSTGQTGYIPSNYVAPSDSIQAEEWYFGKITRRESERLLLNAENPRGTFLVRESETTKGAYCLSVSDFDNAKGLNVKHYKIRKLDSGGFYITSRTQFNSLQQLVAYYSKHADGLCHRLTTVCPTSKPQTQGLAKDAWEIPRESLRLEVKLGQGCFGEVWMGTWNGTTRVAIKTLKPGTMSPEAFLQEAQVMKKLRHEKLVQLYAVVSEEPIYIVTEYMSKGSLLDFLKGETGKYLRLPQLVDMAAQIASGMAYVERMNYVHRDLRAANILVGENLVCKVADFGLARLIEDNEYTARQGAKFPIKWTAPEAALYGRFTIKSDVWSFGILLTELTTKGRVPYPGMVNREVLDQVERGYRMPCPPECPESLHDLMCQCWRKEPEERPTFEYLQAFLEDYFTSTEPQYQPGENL
The subject of test [10] is Aspc‐1 cells. As to the kind of experiment: Wound healing assay. Format: cell-based, human. The following applies: 18 hours.
Test [11] concerns Bxpc‐3 cells. The test is described as follows: Wound healing assay. Format: cell-based, human. The following applies: 18 hours.
Test [12] has as its system Src. As to the kind of experiment: Immunohistochemistry of xenograft tumor tissues. The following applies: Aspc‐1 and Bxpc‐3 models; LY‐1816 and dasatinib 40 mg/kg/d p.o., gemcitabine 80 mg/kg/wk; IHC. In kind it is in vivo, NOD‐SCID mice.
Another test deals with cleaved caspase‐3. As to the kind of experiment: Immunohistochemistry of xenograft tumor tissues. In kind it is in vivo, NOD‐SCID mice. The settings on record: xenograft models; LY‐1816 40 mg/kg/d p.o., gemcitabine 80 mg/kg/wk; IHC. The procedure, abridged: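 Aspc‑1 or Bxpc‑3 s.c. tumors in NOD‑SCID mice were dosed p.o. daily from about 200 mm³, with vehicle controls. At study end, tumors were resected. Frozen sections were immunostained and imaged by light microscopy, and cleaved caspase‑3‑positive cells were counted.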

For `Cc1nc(Nc2ncc(C(=O)Nc3c(C)cccc3Cl)s2)cc(N2CCN(CCO)CC2)n1` [dasatinib], the “expression of FOSL1 in tumor tissues” value with FOSL1 [1] was “very weak or no influence on the phosphorylation of STAT3 or the expression of FOSL1”. Also, in the test on FOSL1 [2], the FOSL1 expression entry is reported as “slight influence on FOSL1 expression”. Also, in the test with STAT3 [3], the “phosphorylation of STAT3 in tumor tissues” value is recorded as “very weak or no influence on the phosphorylation of STAT3 or the expression of FOSL1”. The “apoptosis (annexin V and PI‐positive populations)” value in the test on Bxpc‐3 cells [4] and with Aspc‐1 cells [6] was “also could induce apoptosis” each time. For the same molecule, the antitumor activity result in the test with Aspc‐1 xenograft and in the test with Bxpc‐3 xenograft was “also showed antitumor activities” each time. Also, the cell invasion result in the test with Bxpc‐3 cells [5] and in the test on Aspc‐1 cells [8] was “poor ability to block cell invasion” throughout. The “phosphorylation of STAT3” value in the test on STAT3 [7] was “very weak or no impact on the phosphorylation of STAT3”.

As to `Nc1ccn([C@@H]2O[C@H](CO)[C@@H](O)C2(F)F)c(=O)n1` [gemcitabine, reference compound], the “phosphorylation of Src” value on Src [9] was “little inhibitory effect against Src and FOSL1 expression”. For the same molecule, in the test with FOSL1 [1], the “expression of FOSL1 in tumor tissues” value is given as “did not evidently inhibit the activities of Src or STAT3, nor FOSL1 expression”. The FOSL1 expression entry with FOSL1 [2] is “little inhibitory effect against Src and FOSL1 expression”. Moreover, the “phosphorylation of STAT3 in tumor tissues” value with STAT3 [3] is “did not evidently inhibit the activities of Src or STAT3, nor FOSL1 expression”. In addition, the cell migration result with Aspc‐1 cells [10] and with Bxpc‐3 cells [11] was “very weak activity in blocking cell migration” each time. Further, the “apoptosis (annexin V and PI‐positive populations)” value in the test on Bxpc‐3 cells [4] and in the test on Aspc‐1 cells [6] was “also could induce apoptosis” throughout. In addition, the antitumor activity entry with Aspc‐1 xenograft and in the test on Bxpc‐3 xenograft was “also showed antitumor activities” each time. Further, the cell invasion result in the test with Bxpc‐3 cells [5] and in the test on Aspc‐1 cells [8] was “poor ability to block cell invasion” throughout. For the same molecule, the “phosphorylation of Src in tumor tissues” value in the test with Src [12] is on record as “did not evidently inhibit the activities of Src or STAT3, nor FOSL1 expression”. Besides, the “cleaved caspase‐3 stain in tumor tissues” value in the test on cleaved caspase‐3 is “increase in the number of cleaved caspase‐3‐positive cells”.
